The source of these data is ChEMBL document CHEMBL1671867, “Novel polymyxin derivatives carrying only three positive charges are effective antibacterial agents” (Antimicrob Agents Chemother, 2008).

The structures appear in SMILES notation. Values after ≈ are worked out from the molar mass of the structure shown. Bridge positions count the residues as written; N and C are the ends. Square brackets hold non-standard residues; d marks the D form. Peptide text beside a SMILES is read from it. * marks the point of attachment. Decanoyl = CCCCCCCCCC(=O)*; Octanoyl = CCCCCCCC(=O)*; Dab = NCC[C@H](N)C(=O)O; Abu = CC[C@H](N)C(=O)O

One data set deals with V79. Description: Cytotoxicity against chinese hamster V79 cells at […] to 128 ug/ml after 24 hrs. It counts as cell-based, Cricetulus griseus. As to conditions: v79, 24 h.
Data set [1] can be described thus: Inhibition of [3H]gentamicin binding to brush border membrane of renal cortex. In outline: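 Brush border membrane vesicles prepared from male albino rat renal cortex by Mg2+-EGTA precipitation. Incubated with 20 μM [3H]gentamicin in 10 mM HEPES pH 7.5 with 300 mM mannitol, with or without compound, 60 min at 4°C. Then filtered, washed, and bound radioactivity counted by scintillation. IC50 fitted with the Hill equation.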

Data set [2] has as its system Escherichia coli. The data set is described as follows: Antibacterial activity against Escherichia coli ATCC […] by Etest method in presence of 1 ug/ml NAB7061. It counts as functional.
The test system of data set [3] is Escherichia coli. The data set is described as follows: Antibacterial activity against Escherichia coli IH3080 by Etest method in presence of 4 ug/ml NAB7064. It counts as functional.
Data set [4] concerns Klebsiella pneumoniae. Description: Antibacterial activity against Klebsiella pneumoniae ATCC 13883 by Etest method in presence of 2 ug/ml NAB7061. It counts as functional. In outline: (§1)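 MICs of the antibiotic taken from E-strips on Mueller-Hinton agar, run both with and without peptide. […] Inoculum was prepared per the strip manufacturer, matching CLSI M2-A9.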
Data set [5] relates to Enterobacter cloacae. Description: Antibacterial activity against Enterobacter cloacae ATCC 23355 […] by Etest method in presence of NAB7061. It counts as functional.
Data set [6] deals with Enterobacter cloacae. The data set is described as follows: Ratio of the MIC for Enterobacter cloacae ATCC 23355 in the absence of NAB7061 to MIC for Enterobacter cloacae ATCC 23355 […] in the presence of 4 ug/ml of NAB7061. It counts as functional.
The test system of data set [7] is Klebsiella pneumoniae. Description: Antibacterial activity against Klebsiella pneumoniae ATCC 13883 by Etest method. It counts as functional. The procedure, abridged:
as §1

Data set [8] concerns Klebsiella pneumoniae. The data set is described as follows: Antibacterial activity against Klebsiella pneumoniae ATCC 13883 by Etest method in presence of 4 ug/ml NAB7061. It counts as functional. The procedure, abridged: as §1
The subject of data set [9] is Escherichia coli. Description: Ratio of the MIC for Escherichia coli ATCC 25992 in the absence of NAB7061 to MIC for Escherichia coli ATCC 25992 in the presence of 4 ug/ml of NAB7061. It counts as functional.
Data set [10] concerns Escherichia coli. Description: Antibacterial activity against Escherichia coli ATCC […] by Etest method in presence of 2 ug/ml NAB7062. It counts as functional.
Data set [11] deals with Escherichia coli. Description: Ratio of the MIC for Escherichia coli IH3080 in the absence of NAB7061 to MIC for Escherichia coli IH3080 in the presence of 4 ug/ml of NAB7061. It counts as functional.
The subject of data set [12] is Klebsiella pneumoniae. The data set is described as follows: Antibacterial activity against Klebsiella pneumoniae ATCC 13883 by Etest method in presence of 1 ug/ml NAB7061. The format is functional. In outline:
as §1

The subject of data set [13] is Escherichia coli. Description: Antibacterial activity against Escherichia coli IH3080 by Etest method. It counts as functional. In outline: (§2)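 E-strip MIC on Mueller-Hinton agar without added peptide; inoculum per manufacturer, matching CLSI M2-A9.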
For data set [14], the system named is Escherichia coli. Description: Antibacterial activity against Escherichia coli ATCC 25992 by Etest method. The format is functional. In outline: as §2
In data set [15] the test system is Escherichia coli. Description: Antibacterial activity against Escherichia coli IH3080 by Etest method in presence of 1 ug/ml NAB7061. It counts as functional.
The test system of data set [16] is Enterobacter cloacae. Description: Antibacterial activity against Enterobacter cloacae ATCC 23355 […] by Etest method in presence of 1 ug/ml NAB7061. It counts as functional.
Data set [17] concerns Klebsiella pneumoniae. The data set is described as follows: Ratio of the MIC for Klebsiella pneumoniae ATCC 13883 in the absence of NAB7061 to MIC for Klebsiella pneumoniae ATCC 13883 in the presence of 4 ug/ml of NAB7061. It counts as functional.
Data set [18] has as its system Escherichia coli. Description: Antibacterial activity against Escherichia coli ATCC […] by Etest method in presence of 4 ug/ml NAB7064. It counts as functional.
Data set [19] has as its system Escherichia coli. Description: Antibacterial activity against Escherichia coli ATCC […] by Etest method in presence of NAB7061. The format is functional.
Data set [20] relates to Escherichia coli. The data set is described as follows: Antibacterial activity against Escherichia coli IH3080 by Etest method in presence of 2 ug/ml NAB7062. It counts as functional.
Data set [21] concerns Enterobacter cloacae. Description: Antibacterial activity against Enterobacter cloacae ATCC 23355 […] by Etest method in presence of 4 ug/ml NAB7064. The format is functional.
The test system of data set [22] is Enterobacter cloacae. Description: Antibacterial activity against Enterobacter cloacae ATCC 23355 by Etest method. The format is functional. The procedure, abridged: as §2
Data set [23] deals with Klebsiella pneumoniae. The data set is described as follows: Antibacterial activity against Klebsiella pneumoniae ATCC 13883 by Etest method in presence of NAB7061. The format is functional. In outline: as §1
For data set [24], the system named is Escherichia coli. The data set is described as follows: Antibacterial activity against Escherichia coli IH3080 by Etest method in presence of NAB7061. The format is functional.
Data set [25] relates to Enterobacter cloacae. The data set is described as follows: Antibacterial activity against Enterobacter cloacae ATCC 23355 […] by Etest method in presence of 2 ug/ml NAB7062. It counts as functional.

For the molecule `CCCCCCCC(=O)N[C@H](C(=O)N[C@H](CO)C(=O)N[C@H]1CCNC(=O)[C@H]([C@@H](C)O)NC(=O)[C@H](CCN)NC(=O)[C@H](CCN)NC(=O)[C@H](CC(C)C)NC(=O)[C@@H](Cc2ccccc2)NC(=O)[C@H](CCN)NC1=O)[C@@H](C)O`, the Activity entry in the data set on V79 is listed as “Non-toxic”. Further, the IC50 (commonly the concentration that inhibits the measured activity by half) in data set [1] worked out at 264 µM.

As to `CCCCCCCCCC(=O)N[C@H](C(=O)N[C@H](CO)C(=O)N[C@H]1CCNC(=O)[C@H]([C@@H](C)O)NC(=O)[C@H](CCN)NC(=O)[C@H](CCN)NC(=O)[C@H](CC(C)C)NC(=O)[C@@H](Cc2ccccc2)NC(=O)[C@H](CCN)NC1=O)[C@@H](C)O` (Decanoyl-T[dS][Dab][Dab][dF]L[Dab][Dab]T; lactam 3-C), the Activity result with V79 is “Non-toxic”. Further, the IC50 in data set [1] came out at 198 µM.

Take `CCCCCCCC(=O)N[C@H](C(=O)N[C@@H](CC)C(=O)N[C@H]1CCNC(=O)[C@H]([C@@H](C)O)NC(=O)[C@H](CCN)NC(=O)[C@H](CCN)NC(=O)[C@H](CC(C)C)NC(=O)[C@@H](Cc2ccccc2)NC(=O)[C@H](CCN)NC1=O)[C@@H](C)O` (Octanoyl-T[Abu][Dab][Dab][dF]L[Dab][Dab]T; lactam 3-C): the Activity entry with V79 is listed as “Non-toxic”. Further, in [1], the IC50 amounted to 187 µM.

`CC[C@H]1OC(=O)[C@H](C)[C@@H](O[C@H]2C[C@@](C)(OC)[C@@H](O)[C@H](C)O2)[C@H](C)[C@@H](O[C@@H]2O[C@H](C)C[C@H](N(C)C)[C@H]2O)[C@](C)(O)C[C@@H](C)CN(C)[C@H](C)[C@@H](O)[C@]1(C)O` [AZITHROMYCIN]: the MIC (usually the least concentration at which growth counts as inhibited) was determined as 0.5 µg/mL in the data set with Escherichia coli [2]; 0.064 µg/mL in the data set with Escherichia coli [3]; 0.19 µg/mL in the data set on Klebsiella pneumoniae [4]; 0.438 µg/mL in the data set on Enterobacter cloacae [5]; 2 µg/mL (≈ 2.67 µM) against Klebsiella pneumoniae [7]; 0.047 µg/mL in the data set on Klebsiella pneumoniae [8]. For the same molecule, the MIC was 0.19 µg/mL in the data set with Escherichia coli [10]; 0.19 µg/mL in the data set with Klebsiella pneumoniae [12]; 2 µg/mL (≈ 2.67 µM) with Escherichia coli [13]; 3 µg/mL (≈ 4.01 µM) in the data set with Escherichia coli [14]; 0.75 µg/mL with Escherichia coli [15]; 4 µg/mL in the data set with Enterobacter cloacae [16]. Further, the MIC in the data set with Escherichia coli [18] was 0.094 µg/mL; in the data set with Escherichia coli [20], 0.19 µg/mL; with Enterobacter cloacae [21] it was 0.19 µg/mL; with Enterobacter cloacae [22], 6 µg/mL (≈ 8.01 µM); with Klebsiella pneumoniae [23], at most 0.126 µg/mL; with Escherichia coli [24], 0.173 µg/mL. The MIC in the data set on Enterobacter cloacae [25] stood at 1.5 µg/mL. Also, the Ratio in the data set on Enterobacter cloacae [6] was found to be 32; with Escherichia coli [9], 24; with Escherichia coli [11] it was 31; in the data set on Klebsiella pneumoniae [17], 31. Further, the “fractional inhibitory concentration index (FICI)” value in the data set with Escherichia coli [19] was 0.157.

As for `CC[C@H]1OC(=O)[C@H](C)[C@@H](O[C@H]2C[C@@](C)(OC)[C@@H](O)[C@H](C)O2)[C@H](C)[C@@H](O[C@@H]2O[C@H](C)C[C@H](N(C)C)[C@H]2O)[C@](C)(O)C[C@@H](C)C(=O)[C@H](C)[C@@H](O)[C@]1(C)O` [ERYTHROMYCIN], the MIC in the data set on Escherichia coli [2] was determined as 6 µg/mL; with Escherichia coli [3] it was 0.38 µg/mL; in the data set on Klebsiella pneumoniae [4], 2 µg/mL; with Enterobacter cloacae [5], 0.375 µg/mL; in the data set with Klebsiella pneumoniae [7], 24 µg/mL (≈ 32.7 µM); in the data set on Klebsiella pneumoniae [8], 0.5 µg/mL. Moreover, the MIC in the data set on Escherichia coli [10] came to 2 µg/mL; with Klebsiella pneumoniae [12], 4 µg/mL; with Escherichia coli [13] it was 16 µg/mL (≈ 21.8 µM); with Escherichia coli [14], 32 µg/mL (≈ 43.6 µM); in the data set with Escherichia coli [15], 4 µg/mL; in the data set on Enterobacter cloacae [16], 48 µg/mL. Besides, the MIC in the data set on Escherichia coli [18] was 0.75 µg/mL; with Escherichia coli [20], 2 µg/mL; in the data set with Enterobacter cloacae [21], 1.5 µg/mL; with Enterobacter cloacae [22], 64 µg/mL (≈ 87.2 µM); in the data set on Klebsiella pneumoniae [23], at most 0.143 µg/mL; in the data set with Escherichia coli [24], 0.25 µg/mL. Moreover, the MIC with Enterobacter cloacae [25] was found to be 8 µg/mL. The Ratio came out at 21 in the data set with Enterobacter cloacae [6], 32 in the data set on Escherichia coli [9], 32 in the data set with Escherichia coli [11] and 24 in the data set with Klebsiella pneumoniae [17]. Besides, in the data set on Escherichia coli [19], the “fractional inhibitory concentration index (FICI)” value came out at 0.188.

For `C/C(=C\C(=O)OCCCCCCCCC(=O)O)C[C@@H]1OC[C@H](C[C@@H]2O[C@H]2[C@@H](C)[C@H](C)O)[C@@H](O)[C@H]1O` [MUPIROCIN], the MIC in the data set on Escherichia coli [2] came out at 16 µg/mL; in the data set with Escherichia coli [3], 1.5 µg/mL; in the data set with Klebsiella pneumoniae [4], 12 µg/mL; in the data set on Enterobacter cloacae [5] it was 0.293 µg/mL; against Klebsiella pneumoniae [7] it was 64 µg/mL (≈ 128 µM); with Klebsiella pneumoniae [8] it was 2 µg/mL. Moreover, the MIC in the data set with Escherichia coli [10] turned out to be 4 µg/mL; in the data set with Klebsiella pneumoniae [12] it was 24 µg/mL; in the data set with Escherichia coli [13] it was 128 µg/mL (≈ 256 µM); in the data set on Escherichia coli [14], 256 µg/mL (≈ 511 µM); in the data set with Escherichia coli [15] it was 16 µg/mL; in the data set with Enterobacter cloacae [16], 24 µg/mL. In addition, the MIC with Escherichia coli [18] is 1.5 µg/mL; in the data set on Escherichia coli [20] it was 12 µg/mL; with Enterobacter cloacae [21], 0.19 µg/mL; against Enterobacter cloacae [22], 48 µg/mL (≈ 95.9 µM); with Klebsiella pneumoniae [23] it was at most 0.167 µg/mL; with Escherichia coli [24] it was 0.146 µg/mL. In the data set with Enterobacter cloacae [25], the MIC worked out at 8 µg/mL. The Ratio with Enterobacter cloacae [6] is given as 250; with Escherichia coli [9] it was 64; with Escherichia coli [11] it was 64; with Klebsiella pneumoniae [17], 24. For the same molecule, in the data set with Escherichia coli [19], the “fractional inhibitory concentration index (FICI)” value worked out at 0.127.
